Published values of several laboratories.
Each line is one published result; the experiments were not run side by side. In brackets after ≈: the same amount, converted by molar mass.
Observed: microbial growth

Structure (SMILES) | organism | assay | test system | conditions | endpoint | result
O=[N+]([O-])c1ccc(-c2nc3ccccc3[nH]2)cc1 | Aspergillus niger |  | ATCC16404 |  | MIC | 512 µg/mL (≈ 2140 µM)
OC(CN1CCOCC1)(Cn1cncn1)c1ccc(F)cc1F (centres unmarked) | Lodderomyces parapsilosis | broth dilution | ATCC22019 | 48 h | MIC | 31.3 µg/mL (≈ 96.5 µM)
CSc1ccc(-c2nc3ccccc3[nH]2)cc1 | Aspergillus niger |  | ATCC16404 |  | MIC | 64 µg/mL (≈ 266 µM)
CCCCCCCCCCCCCCN1CCNCC1 | Lodderomyces parapsilosis | broth dilution | ATCC22019 | 48 h | MIC | 0.975 µg/mL (≈ 3.45 µM)
OC(Cn1cncn1)(Cn1cncn1)c1ccc(F)cc1F | Lodderomyces parapsilosis | broth dilution |  | 24 h | MIC90 | 0.5 µg/mL (≈ 1.63 µM)
CC(=O)N1CCN(c2ccc(OCC3COC(Cn4ccnc4)(c4ccc(Cl)cc4Cl)O3)cc2)CC1 (centres unmarked) | Lodderomyces parapsilosis |  |  |  | MIC90 | 0.125 µg/mL (≈ 0.235 µM)
CN(C)c1ccc(-c2nc3ccccc3[nH]2)cc1 | Aspergillus niger |  | ATCC16404 |  | MIC | 512 µg/mL (≈ 2160 µM)
C[C@@H]1[C@H](O)[C@@H](C)/C=C/C=C/C=C/C=C/C=C/C=C/C=C/[C@H](O[C@@H]2O[C@H](C)[C@@H](O)[C@H](N)[C@@H]2O)C[C@@H]2O[C@](O)(C[C@@H](O)C[C@@H](O)[C@H](O)CC[C@@H](O)C[C@@H](O)CC(=O)O[C@H]1C)C[C@H](O)[C@H]2C(=O)O | Lodderomyces parapsilosis |  |  |  | MIC90 | 0.125 µg/mL (≈ 0.135 µM)
O=C(Nc1ccccc1-c1ccc(F)c(F)c1)c1nccnc1C(F)(F)F | Alternaria porri |  |  |  | EC50 | 0.04 µg/mL (≈ 0.105 µM)
C[C@@H](c1ncncc1F)[C@](O)(Cn1cncn1)c1ccc(F)cc1F | Lodderomyces parapsilosis |  |  |  | MIC90 | 0.016 µg/mL (≈ 0.0458 µM)
CCCCCCCCCCCN1CCN(CC(O)(Cn2cncn2)c2ccc(F)cc2F)CC1 (centres unmarked) | Lodderomyces parapsilosis | broth dilution | ATCC22019 | 48 h | MIC | 0.24 µg/mL (≈ 0.502 µM)
